Experimental data taken from article PMC2825117 (Journal of Medicinal Chemistry, 2010).

Columns and labels:
[1] = molecular target: PHD2 (Homo sapiens, UniProt Q9GZT9); assay: PHD2 biochemical activity assay; details: hydroxylation of CODD peptide substrate, MALDI-TOF MS
[2] = molecular target: FIH (Homo sapiens, UniProt Q9NWT6); assay: FIH MALDI-TOF hydroxylation assay; assay type: biochemical
[3] = molecular target: T1, JMJD2E (Homo sapiens, UniProt B2RXH2); assay: MALDI-TOF MS based demethylation assay, JMJD2E; assay type: biochemical
T1 sequence (B2RXH2 1-337): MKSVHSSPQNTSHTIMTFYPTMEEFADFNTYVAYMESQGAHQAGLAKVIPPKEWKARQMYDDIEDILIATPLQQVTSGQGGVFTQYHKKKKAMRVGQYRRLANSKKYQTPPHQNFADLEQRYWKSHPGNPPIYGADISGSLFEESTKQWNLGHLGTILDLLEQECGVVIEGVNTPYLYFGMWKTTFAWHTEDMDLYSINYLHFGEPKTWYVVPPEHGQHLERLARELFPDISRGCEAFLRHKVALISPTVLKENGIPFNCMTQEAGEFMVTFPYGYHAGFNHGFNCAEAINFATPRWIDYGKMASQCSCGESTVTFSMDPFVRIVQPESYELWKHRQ
Summary of the method: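 Enzyme: human JMJD2E catalytic domain (residues 1-337), expressed in E. coli as N-terminal His6-tagged protein and purified by Ni-affinity chromatography. Quenched reaction mixtures are mixed with α-cyano-4-hydroxycinnamic acid matrix and analysed by MALDI-TOF MS. Percentage demethylation comes from the relative intensities of the peptide methylation states. IC50 is derived from how percentage demethylation varies across inhibitor concentrations.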

[4] = molecular target: T2, JMJD2A (Homo sapiens, UniProt O75164); assay: MALDI-TOF MS based demethylation assay, JMJD2A; assay type: biochemical
T2 sequence (O75164 1-1064): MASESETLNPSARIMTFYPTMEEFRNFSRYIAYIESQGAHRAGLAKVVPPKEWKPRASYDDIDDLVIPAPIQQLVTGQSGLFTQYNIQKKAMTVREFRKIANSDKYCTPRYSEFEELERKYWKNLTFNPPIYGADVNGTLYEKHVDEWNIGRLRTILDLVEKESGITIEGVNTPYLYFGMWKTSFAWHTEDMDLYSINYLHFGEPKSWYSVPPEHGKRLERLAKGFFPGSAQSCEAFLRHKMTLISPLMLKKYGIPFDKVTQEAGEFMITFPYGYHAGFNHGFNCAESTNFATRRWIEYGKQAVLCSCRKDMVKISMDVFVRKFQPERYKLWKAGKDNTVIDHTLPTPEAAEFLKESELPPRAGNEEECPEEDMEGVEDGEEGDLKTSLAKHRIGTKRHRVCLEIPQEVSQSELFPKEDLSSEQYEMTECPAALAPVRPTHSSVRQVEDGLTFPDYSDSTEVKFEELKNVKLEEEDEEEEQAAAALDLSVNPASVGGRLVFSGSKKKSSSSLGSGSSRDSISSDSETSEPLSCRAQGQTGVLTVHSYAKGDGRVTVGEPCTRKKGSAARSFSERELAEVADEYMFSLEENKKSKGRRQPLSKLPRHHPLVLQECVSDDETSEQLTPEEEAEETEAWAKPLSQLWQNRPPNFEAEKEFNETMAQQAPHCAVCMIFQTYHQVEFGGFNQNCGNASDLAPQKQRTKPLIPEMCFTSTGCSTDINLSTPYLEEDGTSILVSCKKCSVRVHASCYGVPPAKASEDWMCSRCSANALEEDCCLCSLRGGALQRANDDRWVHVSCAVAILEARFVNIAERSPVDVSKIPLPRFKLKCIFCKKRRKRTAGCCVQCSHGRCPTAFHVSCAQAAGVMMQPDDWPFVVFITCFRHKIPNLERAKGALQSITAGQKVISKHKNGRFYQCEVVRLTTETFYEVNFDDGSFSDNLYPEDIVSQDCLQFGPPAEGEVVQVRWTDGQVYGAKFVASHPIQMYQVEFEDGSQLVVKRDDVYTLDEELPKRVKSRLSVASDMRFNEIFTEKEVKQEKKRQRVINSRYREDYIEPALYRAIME

Chain of FIH (Q9NWT6 whole entry): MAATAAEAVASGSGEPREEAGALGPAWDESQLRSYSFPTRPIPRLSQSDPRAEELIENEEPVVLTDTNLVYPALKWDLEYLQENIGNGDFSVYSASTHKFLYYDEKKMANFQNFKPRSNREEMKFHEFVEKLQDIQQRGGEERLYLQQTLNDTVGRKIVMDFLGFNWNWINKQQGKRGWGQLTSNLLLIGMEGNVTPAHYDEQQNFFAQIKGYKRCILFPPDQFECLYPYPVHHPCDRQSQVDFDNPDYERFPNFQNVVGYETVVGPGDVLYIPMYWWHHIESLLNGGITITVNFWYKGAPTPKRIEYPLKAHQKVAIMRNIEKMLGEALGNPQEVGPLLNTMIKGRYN
Chain of PHD2 (Q9GZT9 whole entry): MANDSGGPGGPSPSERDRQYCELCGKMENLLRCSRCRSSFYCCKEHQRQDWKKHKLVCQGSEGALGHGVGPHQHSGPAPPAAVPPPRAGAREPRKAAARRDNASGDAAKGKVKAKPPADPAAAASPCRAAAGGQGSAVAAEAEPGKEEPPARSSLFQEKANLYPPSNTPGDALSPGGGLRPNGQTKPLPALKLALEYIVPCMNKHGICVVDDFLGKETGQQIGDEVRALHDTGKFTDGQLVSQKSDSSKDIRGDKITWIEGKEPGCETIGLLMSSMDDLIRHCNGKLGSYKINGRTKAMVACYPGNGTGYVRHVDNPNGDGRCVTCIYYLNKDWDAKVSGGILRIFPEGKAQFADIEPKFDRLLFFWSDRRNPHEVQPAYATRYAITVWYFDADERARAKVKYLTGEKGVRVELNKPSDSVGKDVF

inhibitory activity toward PHD2 (in words) [1]	IC50 [2] [µM]	IC50 [3] [µM]	SMILES	further results
No inhibitory activity	60.2		O=C(O)C(=O)N[C@H](Cc1ccc(OS(=O)(=O)c2ccc(Br)cc2)cc1)C(=O)O [7f]	
		47	O=C(O)C(=O)N[C@H](Cc1ccc(OCc2ccccc2[N+](=O)[O-])cc1)C(=O)O [10k]	
No inhibitory activity			O=C(O)C(=O)N[C@H](Cc1ccc(OS(=O)(=O)c2ccc(F)cc2)cc1)C(=O)O [7e]	

The remaining lines, values behind:

SMILES	inhibitory activity toward PHD2 (in words) [1]	IC50 [2] [µM]	IC50 [3] [µM]	further results
CC(C)(C)c1ccc(S(=O)(=O)Oc2ccc(C[C@@H](NC(=O)C(=O)O)C(=O)O)cc2)cc1 [7c]	No inhibitory activity	37.2		selectivity of inhibition (JMJD2E) with regard to FIH ([2]; comparison of JMJD2E FDH IC50 and FIH MALDI-TOF IC50): relatively low
O=C(O)CNC(=O)C(=O)O [1a, N-oxalylglycine, reference compound]	potent inhibitor of PHD2			
O=C(O)C(=O)N[C@H](Cc1ccc(OS(=O)(=O)c2ccccc2)cc1)C(=O)O [7d]			43	IC50 [4]: 17 µM
